Reference: PMC12166256 (Clinical Pharmacology and Therapeutics, 2025)

Assay: SAD study: safety and tolerability
Type: in vivo, human
Details: for Abdominal pain TEAE, events / Abdominal pain TEAE, participants / Any event TEAE, events / Any event TEAE, participants / Diarrhea TEAE, events / Diarrhea TEAE, participants / Dysgeusia TEAE, events / Dysgeusia TEAE, participants / Gastrointestinal disorders TEAE, events / Gastrointestinal disorders TEAE, participants / Headache TEAE, events / Headache TEAE, participants / Hypoaesthesia oral TEAE, events / Hypoaesthesia oral TEAE, participants / Infections and infestations TEAE, events / Infections and infestations TEAE, participants / Insomnia TEAE, events / Insomnia TEAE, participants / Nasopharyngitis TEAE, events / Nasopharyngitis TEAE, participants / Nervous system disorders TEAE, events / Nervous system disorders TEAE, participants / Psychiatric disorders TEAE, events / Psychiatric disorders TEAE, participants / Rash TEAE, events / Rash TEAE, participants / Skin and subcutaneous tissue disorders TEAE, events / Skin and subcutaneous tissue disorders TEAE, participants / Tooth infection TEAE, events / Tooth infection TEAE, participants: N = 6
Procedure, shortened: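 Healthy males aged 18–55 with BMI 18–30 kg/m² were followed through dosing and a 6–8-day follow-up. Checks: physical examination, clinical laboratory tests, vital signs and 12-lead ECG, with adverse events coded in MedDRA. Events of special interest: ALT ≥2×ULN, QTcF ≥500 ms, Grade ≥2 photosensitivity, symptomatic overdose. Treatment-emergent events were summarised descriptively by organ class, preferred term and dose level for all exposed participants.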

CN1C(=O)c2cccc(OC(F)F)c2[C@H]2C[C@@H]1c1nc3ccc(-c4cnc(C5(N)CCC5)nc4)cc3n12 [Balinatunfib]
2 (33.3) n (%): Any event TEAE, participants (SAD 400 mg) | Dysgeusia TEAE, participants (SAD 400 mg) | Nervous system disorders TEAE, participants (SAD 400 mg) | Any event TEAE, participants (SAD 600 mg)
1 (16.7) n (%): Any event TEAE, participants (SAD 60 mg) | Infections and infestations TEAE, participants (SAD 60 mg) | Tooth infection TEAE, participants (SAD 60 mg) | Abdominal pain TEAE, participants (SAD 400 mg) | Gastrointestinal disorders TEAE, participants (SAD 400 mg) | Headache TEAE, participants (SAD 400 mg) | Gastrointestinal disorders TEAE, participants (SAD 600 mg) | Hypoaesthesia oral TEAE, participants (SAD 600 mg) | Infections and infestations TEAE, participants (SAD 600 mg) | Insomnia TEAE, participants (SAD 600 mg) | Nasopharyngitis TEAE, participants (SAD 600 mg) | Psychiatric disorders TEAE, participants (SAD 600 mg)
1: Any event TEAE, events (SAD 60 mg) | Infections and infestations TEAE, events (SAD 60 mg) | Tooth infection TEAE, events (SAD 60 mg) | Abdominal pain TEAE, events (SAD 400 mg) | Gastrointestinal disorders TEAE, events (SAD 400 mg) | Headache TEAE, events (SAD 400 mg) | Gastrointestinal disorders TEAE, events (SAD 600 mg) | Hypoaesthesia oral TEAE, events (SAD 600 mg) | Infections and infestations TEAE, events (SAD 600 mg) | Insomnia TEAE, events (SAD 600 mg) | Nasopharyngitis TEAE, events (SAD 600 mg) | Psychiatric disorders TEAE, events (SAD 600 mg)
3: Nervous system disorders TEAE, events (SAD 400 mg) | Any event TEAE, events (SAD 600 mg)
2: Dysgeusia TEAE, events (SAD 400 mg)
well tolerated: tolerability (all single oral doses (5–600 mg))
0: Abdominal pain TEAE, events (SAD 5 mg) | Any event TEAE, events (SAD 5 mg) | Diarrhea TEAE, events (SAD 5 mg) | Dysgeusia TEAE, events (SAD 5 mg) | Gastrointestinal disorders TEAE, events (SAD 5 mg) | Headache TEAE, events (SAD 5 mg) | Hypoaesthesia oral TEAE, events (SAD 5 mg) | Infections and infestations TEAE, events (SAD 5 mg) | Insomnia TEAE, events (SAD 5 mg) | Nasopharyngitis TEAE, events (SAD 5 mg) | Nervous system disorders TEAE, events (SAD 5 mg) | Psychiatric disorders TEAE, events (SAD 5 mg) | Rash TEAE, events (SAD 5 mg) | Skin and subcutaneous tissue disorders TEAE, events (SAD 5 mg) | Tooth infection TEAE, events (SAD 5 mg) | Abdominal pain TEAE, events (SAD 20 mg) | Any event TEAE, events (SAD 20 mg) | Diarrhea TEAE, events (SAD 20 mg) | Dysgeusia TEAE, events (SAD 20 mg) | Gastrointestinal disorders TEAE, events (SAD 20 mg) | Headache TEAE, events (SAD 20 mg) | Hypoaesthesia oral TEAE, events (SAD 20 mg) | Infections and infestations TEAE, events (SAD 20 mg) | Insomnia TEAE, events (SAD 20 mg) | Nasopharyngitis TEAE, events (SAD 20 mg) | Nervous system disorders TEAE, events (SAD 20 mg) | Psychiatric disorders TEAE, events (SAD 20 mg) | Rash TEAE, events (SAD 20 mg) | Skin and subcutaneous tissue disorders TEAE, events (SAD 20 mg) | Tooth infection TEAE, events (SAD 20 mg) | Abdominal pain TEAE, events (SAD 60 mg) | Diarrhea TEAE, events (SAD 60 mg) | Dysgeusia TEAE, events (SAD 60 mg) | Gastrointestinal disorders TEAE, events (SAD 60 mg) | Headache TEAE, events (SAD 60 mg) | Hypoaesthesia oral TEAE, events (SAD 60 mg) | Insomnia TEAE, events (SAD 60 mg) | Nasopharyngitis TEAE, events (SAD 60 mg) | Nervous system disorders TEAE, events (SAD 60 mg) | Psychiatric disorders TEAE, events (SAD 60 mg) | Rash TEAE, events (SAD 60 mg) | Skin and subcutaneous tissue disorders TEAE, events (SAD 60 mg) | Abdominal pain TEAE, events (SAD 180 mg) | Any event TEAE, events (SAD 180 mg) | Diarrhea TEAE, events (SAD 180 mg) | Dysgeusia TEAE, events (SAD 180 mg) | Gastrointestinal disorders TEAE, events (SAD 180 mg) | Headache TEAE, events (SAD 180 mg) | Hypoaesthesia oral TEAE, events (SAD 180 mg) | Infections and infestations TEAE, events (SAD 180 mg) | Insomnia TEAE, events (SAD 180 mg) | Nasopharyngitis TEAE, events (SAD 180 mg) | Nervous system disorders TEAE, events (SAD 180 mg) | Psychiatric disorders TEAE, events (SAD 180 mg) | Rash TEAE, events (SAD 180 mg) | Skin and subcutaneous tissue disorders TEAE, events (SAD 180 mg) | Tooth infection TEAE, events (SAD 180 mg) | Diarrhea TEAE, events (SAD 400 mg) | Hypoaesthesia oral TEAE, events (SAD 400 mg) | Infections and infestations TEAE, events (SAD 400 mg) | Insomnia TEAE, events (SAD 400 mg) | Nasopharyngitis TEAE, events (SAD 400 mg) | Psychiatric disorders TEAE, events (SAD 400 mg) | Rash TEAE, events (SAD 400 mg) | Skin and subcutaneous tissue disorders TEAE, events (SAD 400 mg) | Tooth infection TEAE, events (SAD 400 mg) | Abdominal pain TEAE, events (SAD 600 mg) | Diarrhea TEAE, events (SAD 600 mg) | Dysgeusia TEAE, events (SAD 600 mg) | Headache TEAE, events (SAD 600 mg) | Nervous system disorders TEAE, events (SAD 600 mg) | Rash TEAE, events (SAD 600 mg) | Skin and subcutaneous tissue disorders TEAE, events (SAD 600 mg) | Tooth infection TEAE, events (SAD 600 mg)
13.9%: participants with at least one TEAE (SAD, all balinatunfib groups (five of 36))
No participants: Grade ≥ 3 TEAE, treatment-emergent SAEs, TEAEs leading to discontinuation, AESIs (SAD)
0 n (%): Abdominal pain TEAE, participants (SAD 5 mg) | Any event TEAE, participants (SAD 5 mg) | Diarrhea TEAE, participants (SAD 5 mg) | Dysgeusia TEAE, participants (SAD 5 mg) | Gastrointestinal disorders TEAE, participants (SAD 5 mg) | Headache TEAE, participants (SAD 5 mg) | Hypoaesthesia oral TEAE, participants (SAD 5 mg) | Infections and infestations TEAE, participants (SAD 5 mg) | Insomnia TEAE, participants (SAD 5 mg) | Nasopharyngitis TEAE, participants (SAD 5 mg) | Nervous system disorders TEAE, participants (SAD 5 mg) | Psychiatric disorders TEAE, participants (SAD 5 mg) | Rash TEAE, participants (SAD 5 mg) | Skin and subcutaneous tissue disorders TEAE, participants (SAD 5 mg) | Tooth infection TEAE, participants (SAD 5 mg) | Abdominal pain TEAE, participants (SAD 20 mg) | Any event TEAE, participants (SAD 20 mg) | Diarrhea TEAE, participants (SAD 20 mg) | Dysgeusia TEAE, participants (SAD 20 mg) | Gastrointestinal disorders TEAE, participants (SAD 20 mg) | Headache TEAE, participants (SAD 20 mg) | Hypoaesthesia oral TEAE, participants (SAD 20 mg) | Infections and infestations TEAE, participants (SAD 20 mg) | Insomnia TEAE, participants (SAD 20 mg) | Nasopharyngitis TEAE, participants (SAD 20 mg) | Nervous system disorders TEAE, participants (SAD 20 mg) | Psychiatric disorders TEAE, participants (SAD 20 mg) | Rash TEAE, participants (SAD 20 mg) | Skin and subcutaneous tissue disorders TEAE, participants (SAD 20 mg) | Tooth infection TEAE, participants (SAD 20 mg) | Abdominal pain TEAE, participants (SAD 60 mg) | Diarrhea TEAE, participants (SAD 60 mg) | Dysgeusia TEAE, participants (SAD 60 mg) | Gastrointestinal disorders TEAE, participants (SAD 60 mg) | Headache TEAE, participants (SAD 60 mg) | Hypoaesthesia oral TEAE, participants (SAD 60 mg) | Insomnia TEAE, participants (SAD 60 mg) | Nasopharyngitis TEAE, participants (SAD 60 mg) | Nervous system disorders TEAE, participants (SAD 60 mg) | Psychiatric disorders TEAE, participants (SAD 60 mg) | Rash TEAE, participants (SAD 60 mg) | Skin and subcutaneous tissue disorders TEAE, participants (SAD 60 mg) | Abdominal pain TEAE, participants (SAD 180 mg) | Any event TEAE, participants (SAD 180 mg) | Diarrhea TEAE, participants (SAD 180 mg) | Dysgeusia TEAE, participants (SAD 180 mg) | Gastrointestinal disorders TEAE, participants (SAD 180 mg) | Headache TEAE, participants (SAD 180 mg) | Hypoaesthesia oral TEAE, participants (SAD 180 mg) | Infections and infestations TEAE, participants (SAD 180 mg) | Insomnia TEAE, participants (SAD 180 mg) | Nasopharyngitis TEAE, participants (SAD 180 mg) | Nervous system disorders TEAE, participants (SAD 180 mg) | Psychiatric disorders TEAE, participants (SAD 180 mg) | Rash TEAE, participants (SAD 180 mg) | Skin and subcutaneous tissue disorders TEAE, participants (SAD 180 mg) | Tooth infection TEAE, participants (SAD 180 mg) | Diarrhea TEAE, participants (SAD 400 mg) | Hypoaesthesia oral TEAE, participants (SAD 400 mg) | Infections and infestations TEAE, participants (SAD 400 mg) | Insomnia TEAE, participants (SAD 400 mg) | Nasopharyngitis TEAE, participants (SAD 400 mg) | Psychiatric disorders TEAE, participants (SAD 400 mg) | Rash TEAE, participants (SAD 400 mg) | Skin and subcutaneous tissue disorders TEAE, participants (SAD 400 mg) | Tooth infection TEAE, participants (SAD 400 mg) | Abdominal pain TEAE, participants (SAD 600 mg) | Diarrhea TEAE, participants (SAD 600 mg) | Dysgeusia TEAE, participants (SAD 600 mg) | Headache TEAE, participants (SAD 600 mg) | Nervous system disorders TEAE, participants (SAD 600 mg) | Rash TEAE, participants (SAD 600 mg) | Skin and subcutaneous tissue disorders TEAE, participants (SAD 600 mg) | Tooth infection TEAE, participants (SAD 600 mg)
4: Any event TEAE, events (SAD 400 mg)
